# Results as given in PMC9366314 (Acta Pharmaceutica Sinica. B, 2022).
# Columns and labels:
# [1] = tested on: Gαq/11; experiment: IP1 accumulation assay; assay type: cell-based; settings: CHO-M1 cells, mean ± SEM (n = 3)
# [2] = tested on: MP41 cells (GNA11 Q209L mutation); experiment: Cell proliferation inhibition assay; assay type: cell-based; settings: MP41, 72 h, read-out: Antiproliferation (IC50, μmol/L) MP41
# Procedure, shortened: (§1)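 Uveal melanoma cells were grown in RPMI-1640 with 10% FBS at 37 °C, 5% CO2. They were resuspended at 3 × 10^3 cells/mL, seeded and left overnight. Cells were exposed to a concentration series of test compound for 72 h. CCK-8 was added for 2–4 h and absorbance read at 450 nm. IC50 values were fitted from the curves and reported as mean ± SEM, n = 3.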
# [3] = tested on: 92.1 cells (GNAQ Q209L mutation); experiment: Cell proliferation inhibition assay; assay type: cell-based; settings: 72 h, read-out: Antiproliferation (IC50, μmol/L) 92.1
# Procedure, shortened: as §1
# [4] = tested on: CHO-M1 cells; experiment: Cytotoxicity on CHO-M1 cells; assay type: cell-based; settings: CCK-8
# [5] = molecular target: Gαq/11 (Homo sapiens, UniProt P50148); experiment: Agonist; assay type: cell-based; settings: HEK293-AT1R cells; different concentrations
# Gαq/11 (Homo sapiens, UniProt P50148), sequence (P50148 whole entry): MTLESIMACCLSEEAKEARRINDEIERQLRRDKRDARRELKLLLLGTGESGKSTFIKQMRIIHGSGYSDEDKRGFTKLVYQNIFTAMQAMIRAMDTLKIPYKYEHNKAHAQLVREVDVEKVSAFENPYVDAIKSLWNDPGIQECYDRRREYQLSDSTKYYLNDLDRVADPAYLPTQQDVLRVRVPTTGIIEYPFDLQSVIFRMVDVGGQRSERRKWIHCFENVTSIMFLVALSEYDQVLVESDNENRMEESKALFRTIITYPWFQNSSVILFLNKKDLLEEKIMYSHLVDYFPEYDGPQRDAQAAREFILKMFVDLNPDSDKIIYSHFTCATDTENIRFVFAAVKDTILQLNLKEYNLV
# Gαq/11 (Homo sapiens, UniProt P50148), sequence (P62873 2-340 partner limits assumed): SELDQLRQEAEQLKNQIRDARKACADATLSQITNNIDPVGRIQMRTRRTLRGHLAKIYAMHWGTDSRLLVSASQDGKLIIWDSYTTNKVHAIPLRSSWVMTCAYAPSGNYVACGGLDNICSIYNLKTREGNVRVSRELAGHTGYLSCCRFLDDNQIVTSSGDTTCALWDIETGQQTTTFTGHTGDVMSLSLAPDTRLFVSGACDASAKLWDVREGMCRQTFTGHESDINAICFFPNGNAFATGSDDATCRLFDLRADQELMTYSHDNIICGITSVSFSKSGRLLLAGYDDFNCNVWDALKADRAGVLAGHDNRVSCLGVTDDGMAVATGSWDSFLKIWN
# Gαq/11 (Homo sapiens, UniProt P50148), sequence (P59768 2-68 partner limits assumed): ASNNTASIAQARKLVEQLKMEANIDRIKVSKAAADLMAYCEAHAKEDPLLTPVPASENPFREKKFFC
# Procedure, shortened: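 HEK293 cells transiently co-transfected with AT1R, Gαq-RLuc8, unlabeled Gβ1 and Gγ2-Venus, replated 24 h after transfection and cultured overnight. Cells were pretreated 1 h with test compound at several concentrations, then AngII was added, followed by coelenterazine as luciferase substrate. BRET between Gα and Gβγ was read on a plate reader. Runs were in triplicate, mean ± SEM (n = 3).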
# [6] = tested on: Gαq/11; experiment: AngII-induced intracellular Ca2+ release in HEK293-AT1R cells; assay type: cell-based; settings: 100 μmol/L
# Procedure, shortened: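 HEK293 cells overexpressing AT1R were loaded with Fluo-4 AM at 37 °C for 1 h, then pretreated with test compound for 0.5 h. AngII was added at a range of concentrations to build a dose–response curve. Fluorescence was read at 485/525 nm excitation/emission. Data are mean ± SEM, n = 3.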
# [7] = tested on: MP41 cells; experiment: Rescue assay, siRNA GNA11 knockdown in MP41 cells; assay type: cell-based; settings: 72 h
# Procedure, shortened: (§2)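 Cells were transfected with siRNA against GNA11 (MP41) or GNAQ (92.1), or with a matching control siRNA. After 48 h, cells were reseeded at 3000 cells/well and cultured 18–24 h. They were then exposed to test compound for 72 h. CCK-8 was added for 2–4 h and absorbance read at 450 nm. Data are mean ± SEM, n = 3.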
# [8] = tested on: 92.1 cells; experiment: Rescue assay, siRNA GNAQ knockdown in 92.1 cells; assay type: cell-based; settings: 10 and 20 μmol/L; 72 h
# Procedure, shortened: as §2
# [9] = tested on: 92.1 cells; experiment: Cell cycle analysis by flow cytometry, 92.1; assay type: cell-based
# [10] = tested on: MP41 cells; experiment: Apoptosis assay by flow cytometry; assay type: cell-based; settings: 48 h
# Procedure, shortened: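 MP41 cells were seeded at 3 × 10^5 cells/well, left overnight, then exposed to test compound for 48 h. Washed cells were stained with Annexin V-FITC for 15 min, then with PI for 5 min. Samples were analysed by flow cytometry. Data are mean ± SEM, n = 3.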
# [11] = tested on: 92.1 cells; experiment: Apoptosis assay by flow cytometry, 92.1; assay type: cell-based
# [12] = tested on: MP41 cells; experiment: Clonogenic; assay type: cell-based; settings: 1 and 3 μmol/L; 9 days
# Procedure, shortened: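 MP41 cells were seeded at 4000 cells/well and left overnight. They were exposed to test compound for 9 days, with medium and compound renewed every three days. Colonies were fixed in 4% paraformaldehyde for 15 min, stained with crystal violet for 0.5 h and counted with a colony counter. Data are mean ± SEM, n = 3.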
# [13] = tested on: MP41 cells; experiment: Transwell migration assay, MP41; assay type: cell-based; settings: 3, 10, and 20 μmol/L; 48 h
# Procedure, shortened: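 MP41 cells were seeded at 1 × 10^4 cells/well in Transwell upper chambers, with RPMI-1640 plus 20% FBS in the lower chamber, and left overnight. Test compound was added for 48 h. Cells left in the upper chamber were removed, and cells on the lower side were stained with crystal violet for 0.5 h and counted by microscope at ×40.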
# [14] = tested on: 92.1 cells; experiment: Transwell migration assay, 92.1; assay type: cell-based; settings: 3, 10, and 20 μmol/L; 48 h
# [15] = tested on: MP41 cells; experiment: Transwell invasion assay, MP41; assay type: cell-based; settings: 3, 10, and 20 μmol/L
# Procedure, shortened: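 MP41 cells (1 × 10^4/well) were placed in Transwell upper chambers, with RPMI-1640 plus 20% FBS in the lower chamber, and left overnight. Cells were then exposed to test compound for 48 h. Non-migrated cells in the upper chamber were removed. Cells in the lower chamber were stained with crystal violet for 0.5 h and counted by microscope at ×100. Data are mean ± SEM, n = 3.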
# [16] = tested on: 92.1 cells; experiment: Transwell invasion assay, 92.1; assay type: cell-based; settings: 3, 10, and 20 μmol/L
# [17] = tested on: phosphorylated ERK; experiment: Western blot of phosphorylated ERK in MP41 xenograft tumor tissues; assay type: in vivo, mice; settings: testing dose
# Procedure, shortened: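 Cells or xenograft tumour tissue were lysed in RIPA buffer with protease and phosphatase inhibitors. Lysates were cleared at 15,000 rpm, 4 °C for 15 min, and protein was quantified by BCA. Proteins were separated on 8%–12% SDS-PAGE, transferred to PVDF and blocked with 5% BSA. After primary and secondary antibodies, bands were detected by enhanced chemiluminescence.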
# [18] = tested on: phosphorylated YAP; experiment: Western blot of phosphorylated YAP in MP41 xenograft tumor tissues; assay type: in vivo, mice; settings: testing dose
# Procedure, shortened: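 Nude BALB/c nu/nu mice (18–22 g, 6–8 weeks) bearing MP41 xenografts were randomised (n = 6/group) and dosed ip daily for 21 days (5, 15 or 30 mg/kg/day arms). Tumours were taken on Day 22 and lysed in RIPA with phosphatase and protease inhibitors. Lysates were spun at 15,000 rpm, 4 °C for 15 min, protein quantified by BCA, run on 8–12% SDS-PAGE, transferred to PVDF, blocked in 5% BSA and detected by ECL.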
# [19] = Pharmacokinetic studies in ICR mice; assay type: in vivo; settings: male, mouse, plasma
# Procedure, shortened: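 Male ICR mice received test compound at 5 mg/kg iv or 15 mg/kg po. Samples were centrifuged at 6800×g, 2–8 °C for 6 min, stored at −80 °C and quantified by LC–MS/MS.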
compound,measurement,setting,value
CN1CCC[C@H]1CN1CCn2cc(-c3ccccc3)nc2[C@@H]1CC1CCCCC1 [GQ262],IP1 inhibition at 10 μmol/L,[1],57.2 ± 1.9%
same,IC50,[2],5.1 ± 0.6 µmol/L
same,IC50,[3],10.4 ± 0.1 µmol/L
same,"Cell viability of CHO-M1 cells, 2 h","[4]; 2 h, 10 and 20 μmol/L",did not impact the cell viability
same,"Cell viability of CHO-M1 cells, 24 h","[4]; 24 h, up to 20 μmol/L",did not impact the cell viability
same,Effect on AngII-induced BRET signals,[5],dose-dependently inhibitory efficacy on BRET signals
same,Effect on AngII-stimulated Ca2+ release,[6],obviously suppressed the Ca^2+ release
same,Antiproliferative activity on MP41 (si#control),[7]; 5 and 10 μmol/L,remarkable antiproliferative activity
same,Antiproliferative activity on MP41 (si#GNA11),[7]; GNA11 knockdown,could not inhibit MP41 cell proliferation
same,Antiproliferative activity on GNAQ knockdown 92.1 cells,[8],no inhibitory effect on proliferation
same,Cellular proportion in G0/G1 phase,[9]; 10 μmol/L,77.1%
same,Cellular proportion in G0/G1 phase,[9]; 20 μmol/L,83.5%
same,Cell apoptosis,[10]; 3 μmol/L,11.5%
same,Cell apoptosis,[10]; 10 μmol/L,16.0%
same,Apoptotic rate,[11]; 10 μmol/L,9.34%
same,Apoptotic rate,[11]; 20 μmol/L,17.5%
same,Colony formation of MP41 cells,[12],obviously blocked the colony formation
same,MP41 cell migration,[13],remarkably and dose-dependently inhibited
same,92.1 cell migration,[14],remarkably and dose-dependently inhibited
same,MP41 cell invasion,[15],poor invasion
same,92.1 cell invasion,[16],poor invasion
same,Phosphorylated ERK expression in tumor tissues,[17],inhibited the phosphorylated ERK
same,Phosphorylated YAP expression in tumor tissues,[18],increased the accumulation of phosphorylated YAP
same,AUC,"[19]; iv, 5 mg/kg",1.62 ± 0.07 µg·h/mL
same,Cmax,"[19]; iv, 5 mg/kg",2.47 ± 0.192 µg/mL
same,MRT,"[19]; iv, 5 mg/kg",1.1 ± 0.1 h
same,Tmax,"[19]; iv, 5 mg/kg",0.08 h
same,Vd,"[19]; iv, 5 mg/kg",3.9 ± 0.4 L/kg
same,clearance,"[19]; iv, 5 mg/kg",3.01 ± 0.126 L/h/kg
same,half-life,"[19]; iv, 5 mg/kg",1.8 ± 0.2 h
same,AUC,"[19]; po, 15 mg/kg",2.9 ± 0.358 µg·h/mL
same,Cmax,"[19]; po, 15 mg/kg",1.04 ± 0.267 µg/mL
same,MRT,"[19]; po, 15 mg/kg",3.1 ± 0.7 h
same,Tmax,"[19]; po, 15 mg/kg",0.5 ± 0.4 h
same,bioavailability,"[19]; po, 15 mg/kg",59.5%
same,half-life,"[19]; po, 15 mg/kg",2.4 ± 0.7 h
